Measurements pooled from the literature.
MDH2: Malate dehydrogenase, mitochondrial (MDH2, Sus scrofa, UniProt P00346)
SRC: Proto-oncogene tyrosine-protein kinase Src (SRC, Homo sapiens, UniProt P12931)
Gpr84: G-protein coupled receptor 84 (Gpr84, Mus musculus, UniProt Q8CIM5)

SMILES	target	test	setting	quantity	value
Cc1cc2nc3c(=O)[nH]c(=O)nc-3n(C[C@H](O)[C@H](O)[C@H](O)COP(=O)(O)OP(=O)(O)OC[C@H]3O[C@@H](n4cnc5c(N)ncnc54)[C@H](O)[C@@H]3O)c2cc1C	Protein argonaute-2 (AGO2, Homo sapiens, UniProt Q9UKV8)	binding	lysate	Kd	0.021 µM
COc1ccc(S(=O)(=O)Nc2ccc3oc(-c4ccc(NS(=O)(=O)c5cc(Br)ccc5OC)cc4)nc3c2)cc1	MDH2	enzyme activity, inhibitor	–	IC50	> 62.5 µM
Cc1cnc(-c2ccc(-c3ccc(NC(=O)Nc4c(F)cc(F)cc4F)cc3F)c3c2C(=O)NC3)[nH]1	SRC	binding, competition with immobilised ligand	–	Kd	0.11 µM
[O-][n+]1cccc(CCOc2ccc(Cl)c3ccccc23)c1	Gpr84	cAMP, agonist	–	EC50	0.011 µM
CCCCCCCCCCCCCCCC(=O)OC[C@H](COP(=O)(O)OC1[C@H](O)[C@H](O)C(OP(=O)(O)O)[C@H](O)[C@H]1O)OC(=O)CCCCCCCCCCCCCCC (stereo partly drawn)	SRC	binding, fluorescence	–	Kd	25.7 µM
CC(=O)N[C@@H](Cc1ccccc1)C(=O)N1CCC[C@H]1C(=O)N1CCC[C@H]1C(=O)N1CCC[C@H]1C(=O)N1CCC[C@H]1C(=O)O	Protein enabled homolog (ENAH, UniProt Q8N8S7)	binding, fluorescence	–	Kd	500 µM
CCCCCCCCCC(=O)O	Gpr84	cAMP, agonist	–	EC50	> 10 µM
CC(C)(C)n1nc(-c2ccc3nc(OC4CC4)ccc3c2)c(C(N)=O)c1N	RAC-alpha serine/threonine-protein kinase (AKT1, Homo sapiens, UniProt P31749)	cell-free assay	–	IC50	> 10 µM
CC(O)CN1CCC(CC[S+]([O-])C(c2ccc(F)cc2)c2ccc(F)cc2)CC1 (stereo not drawn)	Transporter (Slc6a2, Rattus norvegicus, UniProt Q63380)	ligand displacement, radioligand	–	Ki	> 100 µM
CNC(=O)c1cc2c(Oc3ccc(NC(=O)C4(C(=O)Nc5ccc(F)cc5)CC4)cc3)ccnc2cc1OC	Ephrin type-A receptor 2 (EPHA2, Homo sapiens, UniProt P29317)	enzyme activity, inhibitor, radiometric	–	IC50	0.054 µM
CC(=O)N[C@@H](CCCNC(=N)N)C(=O)NCCOCCOCC(=O)N[C@H](CC(=O)O)C(=O)N1CCC[C@H]1B(O)O	Dipeptidyl peptidase 4 (DPP4, Homo sapiens, UniProt P27487)	enzyme activity, inhibitor, fluorescence	–	Ki	7.13 µM
O=C(Nc1ccc(Sc2nc3ccccc3s2)c(Cl)c1)c1cccc(Br)c1O	MDH2	enzyme activity, inhibitor	–	IC50	> 62.5 µM
CCCN1CCN(c2ccc(-c3cncc(Cl)c3N3CCC4(CCNC4=O)CC3)cc2)CC1	Serine/threonine-protein kinase D2 (PRKD2, Homo sapiens, UniProt Q9BZL6)	cell-free assay	lysate	Kd	20 µM
CC(C)C[C@H](NC(=O)[C@H](CCCNC(=N)N)NC(=O)[C@H](C)N)C(=O)N[C@@H](Cc1ccc(O)cc1)C(=O)N[C@@H](Cc1ccc(O)cc1)C(=O)N[C@@H](Cc1ccccc1)C(=O)N[C@@H](Cc1c[nH]c2ccccc12)C(=O)N[C@@H](CC(=O)O)C(=O)N[C@H](C(=O)O)[C@@H](C)O	DNA dC->dU-editing enzyme APOBEC-3G (APOBEC3G, Homo sapiens, UniProt Q9HC16)	enzyme activity, inhibitor	–	Ki	~7.8 µM
O=C(Nc1ccc(Sc2nc3ccccc3s2)cc1)c1cccc(Br)c1O	MDH2	enzyme activity, inhibitor	–	IC50	> 62.5 µM
